According to ChEMBL document CHEMBL4145684 (J Med Chem, 2018):
Active and inactive are the calls of the source. The calls are words filed in the database; no cut-off is given here.

What was measured:
[1] = target: T1, Estrogen receptor (Homo sapiens, UniProt P03372); experiment: Induction of ERalpha degradation in human MCF7 cells in phenol red free RPMI medium containing 5% charcoal dextran-treated FBS incubated for 4 hrs by SP1 and anti-ER rabbit monocolnal antibody based in-cell Western assay
T1 sequence (P03372 whole entry): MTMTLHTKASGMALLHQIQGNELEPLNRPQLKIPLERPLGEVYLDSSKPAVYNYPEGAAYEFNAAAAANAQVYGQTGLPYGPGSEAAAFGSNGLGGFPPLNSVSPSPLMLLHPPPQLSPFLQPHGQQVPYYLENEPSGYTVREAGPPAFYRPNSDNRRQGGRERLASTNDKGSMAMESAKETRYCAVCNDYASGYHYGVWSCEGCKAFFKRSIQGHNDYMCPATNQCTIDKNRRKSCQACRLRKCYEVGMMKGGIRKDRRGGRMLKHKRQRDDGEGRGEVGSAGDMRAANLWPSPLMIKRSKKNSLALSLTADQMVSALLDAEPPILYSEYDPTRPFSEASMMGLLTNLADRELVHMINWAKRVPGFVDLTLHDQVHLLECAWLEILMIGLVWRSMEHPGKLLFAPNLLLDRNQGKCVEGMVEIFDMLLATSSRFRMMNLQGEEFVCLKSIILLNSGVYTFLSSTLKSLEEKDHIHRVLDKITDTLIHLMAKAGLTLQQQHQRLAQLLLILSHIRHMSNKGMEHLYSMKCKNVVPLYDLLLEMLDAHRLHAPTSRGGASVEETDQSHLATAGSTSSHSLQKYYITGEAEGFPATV

[2] = system: MCF7; experiment: Antiproliferative activity against human MCF7 cells assessed as reduction in cell proliferation in RPMI containing 10% FBS incubated for 5 days by Cell-titer-Glo assay; format: functional, cell-based; conditions: MCF7, 120 h
Procedure, shortened: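 MCF-7 cells, 640/well in RPMI with 10% FBS and 20 mM HEPES, adhered overnight; 10-point 1:5 dilution series (10–0.000005 µM final) for 5 days. CellTiter-Glo luminescence, cell-free medium background subtracted, percent viability vs untreated cells; n ≥ 3.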

[3] = AUC in mouse at 10 mg/kg, po; format: ADME, organism-based; conditions: in vivo
Procedure, shortened: (§1)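 Mouse or rat PK: single intravenous dose 3 mg/kg or oral dose 10 mg/kg, vehicle PEG400/PVP/Tween 80/0.5% CMC in water (9:0.5:0.5:90).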

[4] = Clearance in Sprague-Dawley rat at 1 mg/kg, iv; format: ADME, organism-based; conditions: in vivo
[5] = Oral bioavailability in Sprague-Dawley rat at 2 mg/kg; format: ADME, organism-based; conditions: in vivo
[6] = Volume of distribution at steady state in mouse at 3 mg/kg, iv; format: ADME, organism-based; conditions: in vivo, read-out: Vdss; procedure, shortened: as §1
[7] = Oral bioavailability in mouse at 10 mg/kg; format: ADME, organism-based; conditions: in vivo; procedure, shortened: as §1
[8] = system: MCF7; experiment: Antitumor activity against human MCF7 cells xenografted in nu/nu mouse model of tamoxifen-sensitive breast cancer xenograft implanted with 17beta-estradiol time release pellets assessed as reduction tumor volume at 6 mg/kg, po qd for 4 weeks; format: functional, organism-based
[9] = Volume of distribution at steady state in rat at 3 mg/kg, iv; format: ADME, organism-based; conditions: in vivo, read-out: Vdss; procedure, shortened: as §1
[10] = Half life in mouse at 3 mg/kg, iv; format: ADME, organism-based; conditions: in vivo; procedure, shortened: as §1
[11] = Cmax in rat at 10 mg/kg, po; format: ADME, organism-based; set-up: dose 10 mg/kg, route oral; conditions: in vivo; procedure, shortened: as §1
[12] = Clearance in mouse at 3 mg/kg, iv; format: ADME, organism-based; conditions: in vivo; procedure, shortened: as §1
[13] = Oral bioavailability in rat at 10 mg/kg; format: ADME, organism-based; conditions: in vivo; procedure, shortened: as §1
[14] = AUC (0 to infinity) in mouse at 10 mg/kg, po; format: ADME, organism-based; set-up: dose 10 mg/kg, route oral, time infinity; conditions: in vivo
[15] = system: MCF7; experiment: Antitumor activity against human MCF7 cells xenografted in nu/nu mouse model of tamoxifen-resistant breast cancer xenograft implanted with 17beta-estradiol time release pellets assessed as reduction tumor volume at 60 mg/kg, po qd for 4 weeks; format: functional, organism-based
Procedure, shortened: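 Female nu/nu mice with 0.72 mg 60-day 17β-estradiol pellets bearing MCF-7 tumors, pretreated with oral tamoxifen citrate; at ~150-250 mm3 (mean 200 mm3) randomized, tamoxifen stopped, then dosed daily for 4 weeks; tumor volume (length x width2/2) and body weight twice weekly.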

[16] = AUC in human MCF7 cells xenografted nu/nu mouse implanted with 17beta-estradiol time release pellets dosed orally once daily for 4 weeks; format: ADME, organism-based; conditions: in vivo, po
[17] = AUC (0 to infinity) in rat at 10 mg/kg, po; format: ADME, organism-based; set-up: dose 10 mg/kg, route oral, time infinity; conditions: in vivo
[18] = Clearance in rat at 3 mg/kg, iv; format: ADME, organism-based; conditions: in vivo; procedure, shortened: as §1
[19] = system: Rattus norvegicus; experiment: Reduction in uterine wet weight in ethynyl estradiol-stimulated CD-IGS rat at 1 mg/kg, po dosed daily for 3 days by gavage followed 15 mins later by 0.1 mg/kg, po ethynyl estradiol and measured 24 hrs after last dose by immature rat uterine wet weight assay; format: functional
Procedure, shortened: (§2)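 Female immature CD-IGS rats, 21 days old on arrival; oral gavage of vehicle or compound daily for 3 days, ethynyl estradiol 0.1 mg/kg orally 15 min after each dose. Day 4, 24 h post-dose, plasma taken, then uterus removed and weighed. Reduction = 100 x (VehicleEE – Cpd)/(VehicleEE – Vehicle).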

[20] = Cmax in mouse at 10 mg/kg, po; format: ADME, organism-based; set-up: dose 10 mg/kg, route oral; conditions: in vivo; procedure, shortened: as §1
[21] = Half life in rat at 3 mg/kg, iv; format: ADME, organism-based; conditions: in vivo; procedure, shortened: as §1
[22] = system: Rattus norvegicus; experiment: In-vivo agonist activity at ERalpha in CD-IGS rat assessed as increase in uterine wet weight at 10 mg/kg, po dosed daily for 3 days by gavage and measured 24 hrs after last dose by immature rat uterine wet weight assay; format: functional, organism-based
Procedure, shortened: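 Immature CD-IGS rats given compound orally for 3 days without ethynyl estradiol (agonist mode); on day 4, 24 h after dosing, uterus removed and weighed; wet weight normalized to total body weight.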

[23] = system: Rattus norvegicus; experiment: Reduction in uterine wet weight in ethynyl estradiol-stimulated CD-IGS rat at 10 mg/kg, po dosed daily for 3 days by gavage followed 15 mins later by 0.1 mg/kg, po ethynyl estradiol and measured 24 hrs after last dose by immature rat uterine wet weight assay; format: functional; procedure, shortened: as §2
[24] = target: T1, Estrogen receptor; experiment: Binding affinity to ERalpha (unknown origin)

Compound | IC50 [1] [nM] | IC50 [2] [nM] | other results
CC1=C(c2cccc(O)c2)C(c2ccc(OCCN3CCCC3)cc2)Oc2ccc(O)cc21 (configuration not stated) | 0.4 | 0.3 | 
CC1=C(c2cccc(O)c2)C(c2ccc(OC[C@H](C)N3CC[C@@H](C)C3)cc2)Oc2cc(O)ccc21 (some centres not stated) | 0.2 | 0.3 | AUC [3]: 50 ng·h/mL
CC1=C(c2ccc(C#N)cc2)C(c2ccc(OC[C@H](C)N3CC[C@@H](C)C3)cc2)Oc2ccc(O)cc21 (some centres not stated) |  | 10 | IC50 ([1]; mcf7): 1.5 nM; AUC [3]: 2000 ng·h/mL
Oc1ccc([C@H]2Sc3cc(O)ccc3O[C@H]2c2ccc(OCCN3CCCCC3)cc2)cc1 |  |  | clearance [4]: 5 mL/min/kg; bioavailability [5]: 31%
CC1=C(c2cccc(O)c2)C(c2ccc(OCCN3CCCCCC3)cc2)Oc2ccc(O)cc21 (configuration not stated) | 0.2 | 0.2 | 
CC1=C(c2ccc(S(C)(=O)=O)cc2)C(c2ccc(OC[C@H](C)N3CC[C@@H](C)C3)cc2)Oc2ccc(O)cc21 (some centres not stated) | 5.7 | 27 | 
Oc1ccc([C@H]2Sc3ccc(O)cc3O[C@H]2c2ccc(OCCN3CCCCC3)cc2)cc1 |  |  | clearance [4]: 154 mL/min/kg; bioavailability [5]: 0%
CC1=C(c2ccc(O)cc2)[C@H](c2ccc(OCCN3CCCCC3)cc2)Oc2cc(O)ccc21 [ACOLBIFENE] |  |  | AUC [3]: 90 ng·h/mL
CC1=C(c2cccc(O)c2)C(c2ccc(OC[C@H](C)N3CCCC3)cc2)Oc2ccc(O)cc21 (some centres not stated) | 0.4 | 0.2 | 
CC1=C(c2ccc(F)cc2)C(c2ccc(OC[C@H](C)N3CC[C@@H](C)C3)cc2)Oc2ccc(O)cc21 (some centres not stated) |  |  | Vd [6]: 11 L/kg; IC50 ([1]; mcf7): 0.4 nM; bioavailability [7]: 35%; Activity [8]: Active; Vd [9]: 12 L/kg; half-life [10]: 5.2 h; Cmax [11]: 280 ng/mL; clearance [12]: 30 mL/min/kg; bioavailability [13]: 54%; AUC(0-inf) [14]: 2000 ng·h/mL; Activity [15]: inactive; AUC at 672 h [16]: 36000 ng·h/mL; AUC(0-inf) [17]: 4500 ng·h/mL; clearance [18]: 21 mL/min/kg; inhibition (INH) [19]: 111%; Cmax [20]: 170 ng/mL; AUC [3]: 2000 ng·h/mL; half-life [21]: 7.4 h
CC1=C(c2cccc(O)c2)C(c2ccc(OCCN3CCC(C)CC3)cc2)Oc2ccc(O)cc21 (configuration not stated) | 0.2 | 0.2 | 
CC1=C(c2ccccc2)C(c2ccc(OC[C@H](C)N3CC[C@@H](C)C3)cc2)Oc2ccc(O)cc21 (some centres not stated) | 0.4 | 0.4 | AUC [3]: 1000 ng·h/mL
CC1=C(c2cccc(O)c2)C(c2ccc(OC[C@H](C)N3CCCCCC3)cc2)Oc2ccc(O)cc21 (some centres not stated) | 0.2 | 0.2 | 
CC1=C(c2ccc(O)cc2)C(c2ccc(OC[C@H](C)N3CC[C@@H](C)C3)cc2)Oc2cc(O)ccc21 (some centres not stated) | 0.3 | 0.2 | AUC [3]: 120 ng·h/mL
CC1=C(c2cccc(O)c2)C(c2ccc(OC[C@H](C)N3CCCCC3)cc2)Oc2ccc(O)cc21 (some centres not stated) | 0.2 | 0.1 | 
CC1=C(c2cccc(O)c2)C(c2ccc(OCCN3CC(C)C3)cc2)Oc2ccc(O)cc21 (configuration not stated) |  |  | IC50 ([1]; mcf7): 0.3 nM

Compound | IC50 [1] [nM] | IC50 [2] [nM] | other results
CC1=C(c2cccc(O)c2)C(c2ccc(OCCN3CC[C@H](C)C3)cc2)Oc2ccc(O)cc21 (some centres not stated) | 0.2 | 0.3 | 
CC1=C(c2cccc(O)c2)C(c2ccc(OC[C@@H](C)N3CCCC3)cc2)Oc2ccc(O)cc21 (some centres not stated) | 0.3 | 0.2 | Activity [22]: Active; inhibition (INH) [23]: 84%
CC1=C(c2cccc(C#N)c2)C(c2ccc(OC[C@H](C)N3CC[C@@H](C)C3)cc2)Oc2ccc(O)cc21 (some centres not stated) | 0.7 | 2.6 | 
CC1=C(c2cccc(O)c2)C(c2ccc(OCCN3CCC3)cc2)Oc2ccc(O)cc21 (configuration not stated) | 0.3 | 0.2 | 
CC1=C(c2cccc(O)c2)C(c2ccc(OCCN3CCCCC3)cc2)Oc2ccc(O)cc21 (configuration not stated) | 0.2 | 0.2 | 
CC1=C(c2cccc(O)c2)C(c2ccc(OCCN3CC[C@@H](C)C3)cc2)Oc2ccc(O)cc21 (some centres not stated) | 0.4 | 0.2 | 
CC1=C(c2cccc(F)c2)C(c2ccc(OC[C@H](C)N3CC[C@@H](C)C3)cc2)Oc2ccc(O)cc21 (some centres not stated) | 0.5 | 1 | AUC [3]: 350 ng·h/mL
CC1=C(c2cccc(S(C)(=O)=O)c2)C(c2ccc(OC[C@H](C)N3CC[C@@H](C)C3)cc2)Oc2ccc(O)cc21 (some centres not stated) | 1.4 | 4.3 | 
CC1=C(c2cccc(O)c2)C(c2ccc(OC[C@@H](C)N3CC[C@H](C)C3)cc2)Oc2ccc(O)cc21 (some centres not stated) | 0.2 | 0.2 | 
CC1=C(c2cccc(O)c2)[C@H](c2ccc(OC[C@H](C)N3CC[C@@H](C)C3)cc2)Oc2ccc(O)cc21 | 0.1 | 0.1 | IC50 [24]: 2.8 nM
CC1=C(c2cccc(O)c2)C(c2ccc(OC[C@@H](C)N3CC[C@@H](C)C3)cc2)Oc2ccc(O)cc21 (some centres not stated) | 0.3 | 0.2 | 
CC1=C(c2cccc(O)c2)[C@@H](c2ccc(OC[C@H](C)N3CC[C@@H](C)C3)cc2)Oc2ccc(O)cc21 | 9.7 | 59 | IC50 [24]: 136 nM
CC1=C(c2cccc(O)c2)C(c2ccc(OC[C@H](C)N3CCC3)cc2)Oc2ccc(O)cc21 (some centres not stated) | 0.9 | 0.1 | 
CC1=C(c2ccc(O)cc2)C(c2ccc(OC[C@H](C)N3CC[C@@H](C)C3)cc2)Oc2ccc(O)cc21 (some centres not stated) | 0.1 | 0.1 | inhibition (INH) [19]: 113%; AUC [3]: 460 ng·h/mL
CC1=C(c2cccc(O)c2)C(c2ccc(OC[C@H](C)N3CC[C@H](C)C3)cc2)Oc2ccc(O)cc21 (some centres not stated) | 0.2 | 0.2 | 
